These results are taken from ChEMBL document CHEMBL1955799, “Cyclic dipeptides exhibit potency for scavenging radicals” (Bioorg Med Chem, 2012).

Assay type in all cases: functional
Experiment [1] is described as follows: Antioxidant activity assessed as hydroxyl radical scavenging activity at 2.5 mM by electron spin resonance method. A digest of the protocol:
(§1)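 ESR spectrometry of radical signal, same settings for hydroxyl and superoxide radicals: magnetic field 335.7 ± 5 mT, power 4 mW at 9.414 GHz, modulation 100 kHz 1 × 0.079 mT, response 0.1 s, amplitude 160, sweep time 2 min, 25 °C. Activity is expressed as % inhibition of the radical signal.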

The nature of experiment [2]: Antioxidant activity assessed as superoxide radical scavenging activity at 2.5 mM by electron spin resonance method. A digest of the protocol: as §1
A short description of experiment [3]: Antioxidant activity assessed as hydroxyl radical scavenging activity by electron spin resonance method. The method, boiled down: as §1
Experiment [4] in a line: Antioxidant activity assessed as superoxide radical scavenging activity by electron spin resonance method. A digest of the protocol:
as §1

A word on the inhibition: it is the relative decrease from the control value, in per cent. As usually defined, the IC50 is the concentration that inhibits the measured activity by half.

Take `CC(C)C[C@@H]1NC(=O)[C@H]([C@@H](C)O)NC1=O`: the inhibition in experiment [1] and in experiment [2] was 0% in each case.
On to `CC(C)C[C@@H]1NC(=O)[C@H](Cc2cnc[nH]2)NC1=O`, for which, in experiment [3], the half-inhibitory concentration (IC50) was 850 µM. Moreover, the inhibition in experiment [1] came to 83.9%; in experiment [2] it was 0%.
On to `CC(C)C[C@@H]1NC(=O)[C@H](CC(N)=O)NC1=O`, for which the concentration for half-maximal inhibition (IC50) in experiment [3] came to 170 µM. The inhibition in experiment [1] stood at 96%; in experiment [2], 0%.
As to VITAMIN E, the inhibition in experiment [1] was found to be 37.7%; in experiment [2], 32.3%.
The like results for `CC(C)C[C@@H]1NC(=O)[C@H](Cc2ccccc2)NC1=O` were, in that order, 23.5% and 0%.
In the case of `CC(C)C[C@@H]1NC(=O)[C@H](CO)NC1=O`, in experiment [3], the IC50 turned out to be 1000 µM. In addition, the inhibition in experiment [1] came to 95.2%; in experiment [2] it was 0%.
Take `CC(C)C[C@@H]1NC(=O)[C@H](CCC(N)=O)NC1=O`: the figures for the inhibition in experiment [1] and in experiment [2] were 19% and 0%, respectively.
For the compound `CC(C)C[C@@H]1NC(=O)[C@H](CC(C)C)NC1=O`, the inhibition turned out to be 26% in experiment [1] and 0% in experiment [2].
Take `CC(C)C[C@@H]1NC(=O)[C@H](Cc2c[nH]c3ccccc23)NC1=O`: the IC50 in experiment [3] stood at 1800 µM. The inhibition in experiment [1] was 66%; in experiment [2] it was 0%.
The like results for `CC(C)C[C@@H]1NC(=O)[C@H](CCCCN)NC1=O` were, in that order, 160 µM, 96% and 0%.
Consider `CC(C)C[C@@H]1NC(=O)CNC1=O`, for which the inhibition in experiment [1] and in experiment [2] was 0% throughout.
As to `CSCC[C@@H]1NC(=O)[C@H](CC(C)C)NC1=O`, the IC50 in experiment [3] was 800 µM. Further, the figures for the inhibition in experiment [1] and in experiment [2] were 79% and 0%, respectively.
For `CC(C)C[C@@H]1NC(=O)[C@@H]2CCCN2C1=O` the same measures were 1100 µM, 86.2% and 0%.
In the case of `CC(C)C[C@@H]1NC(=O)[C@H](CCC(=O)O)NC1=O`, in experiment [3], the half-maximal inhibitory concentration (IC50) was found to be 80 µM. In addition, the inhibition in experiment [1] was 97.8%; in experiment [2], 0%.
Regarding `CC(C)C[C@@H]1NC(=O)[C@H](C(C)C)NC1=O`, the values for the inhibition in experiment [1] and in experiment [2] were 12.3% and 0%, respectively.
As to `CC(C)C[C@@H]1NC(=O)[C@H](C)NC1=O`, in experiment [2], the inhibition is 0%.
Take `CC(C)C[C@@H]1NC(=O)[C@H](CS)NC1=O`: the figures for the half-maximal inhibitory concentration (IC50) in experiment [3] and in experiment [4] were 100 µM and 880 µM, respectively. Moreover, the inhibition is 88.9% in experiment [1] and 83.3% in experiment [2].
Turning to `CC(C)C[C@@H]1NC(=O)[C@H](CC(=O)O)NC1=O`, the IC50 in experiment [3] is 4 µM. Further, the inhibition turned out to be 95% in experiment [1] and 0% in experiment [2].
